Source: ChEMBL document CHEMBL5096209, “Structure-Activity Studies of 3,9-Diazaspiro[5.5]undecane-Based γ-Aminobutyric Acid Type A Receptor Antagonists with Immunomodulatory Effect” (J Med Chem, 2021)

Assays:
[1] = target: T1, GABA A receptor alpha-2/beta-2/gamma-2 (Homo sapiens, UniProt P18507+P47869+P47870); assay: Antagonist activity at human alpha2beta2gamma2 GABAA receptor expressed in HEK cells by FMP assay; format: cell-based
T1 sequence (P47870 whole entry): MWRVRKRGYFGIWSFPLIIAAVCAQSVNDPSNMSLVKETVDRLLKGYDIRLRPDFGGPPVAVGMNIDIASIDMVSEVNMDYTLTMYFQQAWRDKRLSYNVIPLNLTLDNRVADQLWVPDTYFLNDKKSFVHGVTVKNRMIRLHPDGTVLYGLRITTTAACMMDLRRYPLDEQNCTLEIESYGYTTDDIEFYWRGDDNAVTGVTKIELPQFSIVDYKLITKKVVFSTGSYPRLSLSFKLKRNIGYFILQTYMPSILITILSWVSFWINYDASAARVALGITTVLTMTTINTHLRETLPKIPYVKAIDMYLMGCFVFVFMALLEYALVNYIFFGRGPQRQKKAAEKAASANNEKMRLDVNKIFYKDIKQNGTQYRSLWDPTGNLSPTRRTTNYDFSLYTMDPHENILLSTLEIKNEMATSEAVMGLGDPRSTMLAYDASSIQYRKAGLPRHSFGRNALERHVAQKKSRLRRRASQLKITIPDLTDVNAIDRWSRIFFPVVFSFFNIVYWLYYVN
T1 sequence (P18507 whole entry): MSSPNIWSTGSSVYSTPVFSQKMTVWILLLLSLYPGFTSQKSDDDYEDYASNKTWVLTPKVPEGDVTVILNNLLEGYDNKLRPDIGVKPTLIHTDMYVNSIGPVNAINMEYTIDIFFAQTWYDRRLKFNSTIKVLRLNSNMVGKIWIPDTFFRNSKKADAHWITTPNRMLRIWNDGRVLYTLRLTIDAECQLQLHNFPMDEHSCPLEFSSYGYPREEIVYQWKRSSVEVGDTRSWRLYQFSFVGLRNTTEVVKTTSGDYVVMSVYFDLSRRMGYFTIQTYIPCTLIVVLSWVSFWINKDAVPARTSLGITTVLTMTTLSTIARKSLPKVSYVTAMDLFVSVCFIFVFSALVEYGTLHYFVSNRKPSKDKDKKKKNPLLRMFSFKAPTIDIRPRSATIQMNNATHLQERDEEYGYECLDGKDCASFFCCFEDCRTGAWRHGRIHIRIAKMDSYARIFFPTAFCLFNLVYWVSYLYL
T1 sequence (P47869 whole entry): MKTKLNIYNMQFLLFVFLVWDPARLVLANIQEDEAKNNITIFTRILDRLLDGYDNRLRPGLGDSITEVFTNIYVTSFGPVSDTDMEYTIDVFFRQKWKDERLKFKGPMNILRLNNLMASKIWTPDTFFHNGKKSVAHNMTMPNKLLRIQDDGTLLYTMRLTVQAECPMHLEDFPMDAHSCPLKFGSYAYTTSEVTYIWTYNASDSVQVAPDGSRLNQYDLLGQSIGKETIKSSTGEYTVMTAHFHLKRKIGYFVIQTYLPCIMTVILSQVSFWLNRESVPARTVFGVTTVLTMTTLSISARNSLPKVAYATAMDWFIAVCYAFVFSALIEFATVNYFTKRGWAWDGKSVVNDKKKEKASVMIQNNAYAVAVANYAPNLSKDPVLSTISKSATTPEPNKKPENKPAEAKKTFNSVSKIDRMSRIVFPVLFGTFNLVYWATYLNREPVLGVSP
Outline: (§1)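 Human αβγ2 receptors in HEK293 cells: α1β2γ2 stably expressed, other αβγ2 subtypes transiently transfected into HEK293 Flp-In background cells (α:β:γ 1:1:2). FLIPR membrane potential assay with ΔRFU baseline to peak/plateau and GABA EC80 as agonist. IC50 from a four-parameter fit, at least three independent experiments.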

[2] = target: GABA-A receptor; anion channel; assay: Displacement of [3H]-muscimol from rat cortical synaptic membrane GABAA receptor assessed as inhibition constant by microscint-scintillation method; format: cell membranes, Cortex
Outline: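 Rat cortical synaptic membranes, washed repeatedly in 50 mM Tris-HCl pH 7.4, 70–80 μg protein. Incubated at 0 °C with 5 nM [3H]-muscimol (final) and a range of test concentrations, then filtered and counted by scintillation. Nonspecific binding defined with 1.0 mM GABA. IC50 converted to Ki by Cheng–Prusoff, triplicate, three independent experiments.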

[3] = target: Gamma-aminobutyric acid receptor subunit alpha-4/beta-1/delta (Homo sapiens, UniProt O14764+P18505+P48169); assay: Antagonist activity at human alpha4beta1delta GABAA receptor expressed in HEK293 Flp-In cells by FMP assay; format: cell-based, Flp-In-293
Chain of Gamma-aminobutyric acid receptor subunit alpha-4/beta-1/delta (P48169 whole entry): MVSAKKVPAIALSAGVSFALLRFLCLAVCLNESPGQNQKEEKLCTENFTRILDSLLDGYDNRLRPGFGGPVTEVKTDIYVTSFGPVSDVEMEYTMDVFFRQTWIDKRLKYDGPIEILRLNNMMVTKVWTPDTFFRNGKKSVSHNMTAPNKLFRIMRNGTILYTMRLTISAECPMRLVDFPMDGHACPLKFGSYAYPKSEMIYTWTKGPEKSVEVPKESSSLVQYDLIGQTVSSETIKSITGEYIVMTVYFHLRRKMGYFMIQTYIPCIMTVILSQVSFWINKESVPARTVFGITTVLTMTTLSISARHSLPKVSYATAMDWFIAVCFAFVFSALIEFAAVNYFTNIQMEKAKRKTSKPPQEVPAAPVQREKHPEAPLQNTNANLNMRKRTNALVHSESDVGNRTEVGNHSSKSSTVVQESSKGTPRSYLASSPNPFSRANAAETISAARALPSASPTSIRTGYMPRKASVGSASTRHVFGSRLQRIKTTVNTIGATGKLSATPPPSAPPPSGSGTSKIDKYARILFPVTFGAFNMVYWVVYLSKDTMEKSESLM
Chain of Gamma-aminobutyric acid receptor subunit alpha-4/beta-1/delta (O14764 whole entry): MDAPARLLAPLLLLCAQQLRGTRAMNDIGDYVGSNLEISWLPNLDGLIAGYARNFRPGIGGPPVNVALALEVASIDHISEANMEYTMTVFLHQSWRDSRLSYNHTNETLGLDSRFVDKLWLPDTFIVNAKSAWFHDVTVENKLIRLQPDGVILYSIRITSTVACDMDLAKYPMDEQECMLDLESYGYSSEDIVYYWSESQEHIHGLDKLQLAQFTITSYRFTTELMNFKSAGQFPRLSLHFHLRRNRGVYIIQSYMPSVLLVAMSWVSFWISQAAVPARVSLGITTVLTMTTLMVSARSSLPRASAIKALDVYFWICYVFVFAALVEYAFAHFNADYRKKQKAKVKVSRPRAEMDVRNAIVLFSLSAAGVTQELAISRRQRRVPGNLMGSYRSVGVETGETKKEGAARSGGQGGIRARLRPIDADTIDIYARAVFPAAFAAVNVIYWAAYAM
Chain of Gamma-aminobutyric acid receptor subunit alpha-4/beta-1/delta (P18505 whole entry): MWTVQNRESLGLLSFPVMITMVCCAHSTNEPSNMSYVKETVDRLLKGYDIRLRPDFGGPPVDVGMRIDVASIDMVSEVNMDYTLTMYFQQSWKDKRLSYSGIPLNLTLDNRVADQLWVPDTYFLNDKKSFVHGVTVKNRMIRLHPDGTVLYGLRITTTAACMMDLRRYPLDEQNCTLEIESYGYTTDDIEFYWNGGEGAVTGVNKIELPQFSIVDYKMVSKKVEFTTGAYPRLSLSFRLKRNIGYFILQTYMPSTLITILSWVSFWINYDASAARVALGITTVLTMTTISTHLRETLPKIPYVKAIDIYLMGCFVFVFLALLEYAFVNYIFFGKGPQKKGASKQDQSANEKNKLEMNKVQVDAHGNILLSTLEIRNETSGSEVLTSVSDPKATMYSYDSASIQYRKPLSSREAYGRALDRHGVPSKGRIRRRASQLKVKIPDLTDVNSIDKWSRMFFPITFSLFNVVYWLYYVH
Outline: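 HEK293 Flp-In cells stably expressing human δ subunit, transiently transfected with human α and β subunits (1:1) to form αβδ receptors. Read-out is the FLIPR membrane potential dye ΔRFU, baseline to peak/plateau, with GABA EC80 as agonist. Four-parameter fit of concentration–inhibition curves gives IC50, from at least three independent experiments.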

[4] = target: T1, GABA A receptor alpha-2/beta-2/gamma-2; assay: Antagonist activity at human alpha2beta2gamma2 GABAA receptor expressed in HEK293 cells by FMP assay; format: cell-based; outline: as §1
[5] = target: T2, Gamma-aminobutyric acid receptor subunit alpha-5/beta-2/gamma-2 (Homo sapiens, UniProt P18507+P31644+P47870); assay: Antagonist activity at human alpha5beta2gamma2 GABAA receptor expressed in HEK293 cells by FMP assay; format: cell-based; outline: as §1
T2 sequence (P47870 whole entry): T1 sequence (P47870 whole entry)
T2 sequence (P18507 whole entry): T1 sequence (P18507 whole entry)
T2 sequence (P31644 whole entry): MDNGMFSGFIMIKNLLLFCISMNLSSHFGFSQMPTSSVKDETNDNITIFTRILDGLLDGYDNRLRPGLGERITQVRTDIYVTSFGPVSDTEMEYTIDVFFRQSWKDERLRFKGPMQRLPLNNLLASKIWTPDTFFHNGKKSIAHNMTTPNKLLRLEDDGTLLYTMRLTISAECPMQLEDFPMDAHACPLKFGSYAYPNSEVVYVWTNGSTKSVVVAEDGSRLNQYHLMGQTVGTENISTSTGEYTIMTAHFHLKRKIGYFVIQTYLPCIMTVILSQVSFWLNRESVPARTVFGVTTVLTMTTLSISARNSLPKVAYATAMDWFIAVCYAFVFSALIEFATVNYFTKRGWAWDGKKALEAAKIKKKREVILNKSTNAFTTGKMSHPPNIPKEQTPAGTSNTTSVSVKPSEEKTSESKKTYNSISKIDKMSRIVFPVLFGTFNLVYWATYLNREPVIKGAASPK

SMILES	IC50 [1] [nM]	IC50 ([1]; read-out: pIC50 (converted)) [nM]	Ki [2] [nM]	IC50 [3] [nM]	IC50 ([3]; read-out: pIC50 (converted)) [nM]	IC50 [4] [µM]	IC50 ([4]; read-out: pIC50 (converted)) [µM]	IC50 [5] [nM]	IC50 ([5]; read-out: pIC50 (converted)) [nM]
O=C(Nc1cccc(C(=O)N2CCC3(CCNCC3)CC2)c1)c1cccs1	320	324							
Cc1cccc(C(=O)N2CCC3(CCNCC3)CC2)c1			180	195	182	7.56	7.41	540	537
CC(=O)Nc1cccc(C(=O)N2CCC3(CCNCC3)CC2)c1	2960	2950							
Cc1ccc(C(=O)N2CCC3(CCNCC3)CC2)cc1			520	1280	1260	25.3	25.1	1500	1450
